Laboratory results published in ChEMBL document CHEMBL5380787, “Optimized M24B Aminopeptidase Inhibitors for CARD8 Inflammasome Activation” (J Med Chem, 2023).
Activity calls are given as the source filed them. The calls are words filed in the database; no cut-off is given here.

Columns and labels:
[1] = system: OCI-AML2; experiment: Cytotoxicity against human OCI-AML2 cells assessed as reduction in cell viability at 1 uM incubated for 24 hrs by celltiter-glo assay relative to control; assay type: functional
Summary of the method: (§1)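 Single-dose viability screen. MV4;11 or OCI-AML2 cells at 2000 cells/well were exposed to 1 μM compound for 24 h. Viability was read by CellTiter-Glo luminescence and expressed as percent inhibition. Values are means of three biological replicates.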

[2] = system: THP-1; experiment: Induction of pyroptosis in CARD8 knockout human THP-1 cells assessed as LDH release at 20 uM incubated for 24 hrs; assay type: functional, cell-based
Summary of the method: (§2)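 Cells (MV4;11, OCI-AML2 or THP-1; WT or the knockout named) plated at 5 × 10^5 cells/well and exposed to 20 μM compound for 24 h. LDH in the supernatant was measured relative to a Triton X-100 lysis control. For immunoblots, cells were washed in PBS, sonicated, protein-normalized, run on SDS-PAGE and probed for GSDMD cleavage. n = 3.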

[3] = system: MV4-11; experiment: Cytotoxicity against CASP1 knockout human MV4-11 cells assessed as reduction in cell viability incubated for 24 hrs by celltiter-glo assay; assay type: functional, cell-based; settings: MV4-11, 24 h
Summary of the method: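 MV4;11 cells (WT or CASP1−/−), grown in RPMI 1640 with 10% FBS at 37 °C, 5% CO2, plated 2000 cells/well, dosed by pintool across 100 μM to 15.2 nM in three-fold steps for 24 h. Viability by CellTiter-Glo luminescence after 2 min shaking and 10 min at 25 °C. IC50 as mean ± SEM of three biological replicates.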

[4] = system: THP-1; experiment: Induction of pyroptosis in XPNPEP1 knockout human THP-1 cells assessed as LDH release at 20 uM incubated for 24 hrs; assay type: functional, cell-based; summary of the method: as §2
[5] = system: OCI-AML2; experiment: Induction of pyroptosis in human OCI-AML2 cells assessed as LDH release at 20 uM incubated for 24 hrs; assay type: functional, cell-based; summary of the method: as §2
[6] = target: Xaa-Pro aminopeptidase 1 (Homo sapiens, UniProt Q9NQW7); experiment: Inhibition of 6-His tagged XPNPEP1 (unknown origin) expressed in Escherichia coli Rosetta DE3 cells using H-Lys(abz)-Pro-Pro-pNA as substrate at 20 uM incubated for 60 mins by fluorescence based analysis relative to control
Summary of the method: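 His6-tagged XPNPEP1 was expressed in E. coli Rosetta DE3 (IPTG, 16 h, 37 °C) and purified on TALON resin. Enzyme at 3.5 nM was exposed to compound, then H-Lys(abz)-Pro-Pro-pNA was added at 100 μM final. Fluorescence (Ex/Em 320/410) was followed for 60 min. Single-point inhibition used 20 μM; IC50 as mean ± SEM of three biological replicates.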

[7] = system: HEK-293T; experiment: Induction of pyroptosis in human HEK293T cells expressing CASP1 and GSDMD cotransfected with dTAG-CARD8ZUC and CARD8 FIIND S297A assessed as destabilization of DPP9-CARD8 ternary complex by measuring GSDMD clevage at 20 uM incubated for 6 hrs in presence of dTAG13 by immunoblot analysis; assay type: functional, cell-based
[8] = system: MV4-11; experiment: Induction of pyroptosis in human MV4-11 cells assessed as GSDMD cleavage at 20 uM incubated for 24 hrs by immunoblot analysis; assay type: functional, cell-based; summary of the method: as §2
[9] = system: MV4-11; experiment: Induction of cell death in CARD8 knockout human MV4-11 cells assessed as increase in PI uptake at 6.25 uM incubated for 6 hrs by PI staining based fluorescence analysis; assay type: functional
Summary of the method: (§3)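 PI flux assay. 2 × 10^4 MV4;11 (WT, CARD8−/− or CASP1−/−) or OCI-AML2 cells in RPMI were given compound at 6.25 μM plus PI at 10 μM final. Fluorescence (Ex/Em 535/617 nm) was read every 5 min at 37 °C for 6 h, baseline-corrected to DMSO and normalized to the maximum response. n = 3.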

[10] = system: MV4-11; experiment: Induction of pyroptosis in CARD8 knockout human MV4-11 cells assessed as LDH release at 20 uM incubated for 24 hrs; assay type: functional, cell-based; summary of the method: as §2
[11] = system: BMDM; experiment: Induction of pyroptosis in C57BL/6J mouse BMDM cells expressing NLRP1A and NLRP1B allele 2 assessed as GSDMD clevage at 20 uM incubated for 24 hrs by immunoblot analysis; assay type: functional, cell-based
Summary of the method: (§4)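 Bone marrow cells from femurs and tibias of 7–12-week-old C57BL/6J mice were RBC-lysed and differentiated for 6 days at 37 °C in DMEM with 10% FBS and 15–20% L-cell medium, then replated. Cells were exposed to 20 μM compound for 24 h. Read-outs were LDH release against a lysis control and GSDMD immunoblot.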

[12] = system: RAW264.7; experiment: Induction of pyroptosis in mouse RAW264.7 cells expressing NLRP1B allele 1 assessed as LDH release at 20 uM incubated for 24 hrs; assay type: functional, cell-based
Summary of the method: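 RAW264.7 cells, grown in DMEM with 10% FBS, plated at 5 × 10^5 cells/well and exposed to 20 μM compound for 24 h. Supernatant LDH was measured relative to a Triton X-100 lysis control; lysates were immunoblotted for GSDMD cleavage. n = 3.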

[13] = system: BMDM; experiment: Induction of pyroptosis in C57BL/6J mouse BMDM cells expressing NLRP1A and NLRP1B allele 2 assessed as LDH release at 20 uM incubated for 24 hrs; assay type: functional, cell-based; summary of the method: as §4
[14] = system: MV4-11; experiment: Induction of cell death in human MV4-11 cells assessed as increase in PI uptake at 6.25 uM incubated for 6 hrs by PI staining based fluorescence analysis; assay type: functional; summary of the method: as §3
[15] = system: OCI-AML2; experiment: Induction of cell death in human OCI-AML2 cells assessed as reduction in cell viability incubated for 24 hrs by celltiter-glo assay; assay type: functional, cell-based
Summary of the method: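 OCI-AML2 cells, WT or CARD8−/−, were grown in RPMI 1640 with 10% FBS and plated at 2000 cells/well. Compound was added over a range of concentrations for 24 h, and viability was then read by CellTiter-Glo luminescence. Means ± SEM, n = 3.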

[16] = system: MV4-11; experiment: Cytotoxicity against human MV4-11 cells assessed as reduction in cell viability at 1 uM incubated for 24 hrs by celltiter-glo assay relative to control; assay type: functional; summary of the method: as §1
[17] = system: MV4-11; experiment: Induction of pyroptosis in human MV4-11 cells assessed as LDH release at 20 uM incubated for 24 hrs; assay type: functional, cell-based; summary of the method: as §2
[18] = system: THP-1; experiment: Induction of pyroptosis in DPP8/9 knockout human THP-1 cells assessed as LDH release at 20 uM incubated for 24 hrs; assay type: functional, cell-based; summary of the method: as §2

Chain of Xaa-Pro aminopeptidase 1 (Q9NQW7 whole entry): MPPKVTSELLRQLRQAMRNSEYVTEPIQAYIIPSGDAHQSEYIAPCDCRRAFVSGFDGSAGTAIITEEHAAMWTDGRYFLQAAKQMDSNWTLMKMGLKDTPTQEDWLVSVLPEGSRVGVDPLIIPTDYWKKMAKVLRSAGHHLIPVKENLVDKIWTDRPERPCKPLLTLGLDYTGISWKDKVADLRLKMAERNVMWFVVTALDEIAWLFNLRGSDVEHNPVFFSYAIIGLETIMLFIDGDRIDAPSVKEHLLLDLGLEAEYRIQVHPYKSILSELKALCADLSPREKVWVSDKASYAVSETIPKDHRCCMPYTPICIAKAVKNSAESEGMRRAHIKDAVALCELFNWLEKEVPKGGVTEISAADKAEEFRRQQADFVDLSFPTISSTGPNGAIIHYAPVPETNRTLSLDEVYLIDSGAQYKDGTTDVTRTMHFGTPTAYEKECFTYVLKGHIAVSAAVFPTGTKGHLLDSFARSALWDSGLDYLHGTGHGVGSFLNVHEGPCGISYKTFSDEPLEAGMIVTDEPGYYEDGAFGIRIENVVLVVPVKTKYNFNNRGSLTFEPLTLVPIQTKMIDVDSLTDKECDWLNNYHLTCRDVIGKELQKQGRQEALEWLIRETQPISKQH

| inhibition [6] [%] | SMILES | Activity [1] [%] | Activity [2] | IC50 [3] [µM] | Activity [4] | Activity [5] | Activity [7] | Activity [8] | Activity [9] | Activity [10] | Activity [11] | Activity [12] | Activity [13] | Activity [14] | Activity [15] | Activity [16] [%] | Activity [17] | Activity [18] |
| --- | --- | --- | --- | --- | --- | --- | --- | --- | --- | --- | --- | --- | --- | --- | --- | --- | --- | --- |
| 74 | COC(=O)[C@H](CC(C)C)NC(=O)[C@@H]1CCCN1C(=O)[C@@H](O)[C@H](N)CC(C)C | 37 | inactive | > 20 | Active | Active | Active | Active | inactive | inactive | inactive | inactive | inactive | Active | Active | 45 | Active | inactive |
| 96 | COC(=O)[C@@H]1CCCN1C(=O)[C@@H](O)[C@H](N)CC(C)C | 42 | inactive | > 100 | Active | Active | Active | Active | inactive | inactive | inactive | inactive | inactive | Active | Active | 72 | Active | inactive |
